Test results as given in ChEMBL document CHEMBL5154773, “Development of Sulfamoylated 4-(1-Phenyl-1H-1,2,3-triazol-4-yl)phenol Derivatives as Potent Steroid Sulfatase Inhibitors for Efficient Treatment of Breast Cancer” (J Med Chem, 2022).
pIC50: −log10 of the molar value. Calls of active or inactive are those of the source. No cut-off for these calls is given here.

What was measured:
[1] = Toxicity in BALB/c mouse allografted with mouse 67NR cells assessed as effect on erythrocyte count at 50 mg/kg, po for 5 days a week; format: organism-based; details: in vivo, 168 h, time 1 weeks
[2] = system: Mus musculus; test: In vivo inhibition of STS in BALB/c mouse allografted with mouse 67NR cells assessed as reduction in estradiol level in plasma at 50 mg/kg, po administered 5 days a week by ELISA; format: functional, organism-based; details: time 1.0 weeks
[3] = Toxicity in BALB/c mouse assessed as toxic effects at 10 to 50 mg/kg, po for 5 days a week for 2 weeks; format: organism-based; details: in vivo, 336 h, dose 10-50 mg/kg
Outline: (§1)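 Female BALB/c mice, three per dose, received oral doses of 10 mg/kg/day, 5 days a week for 2 weeks. Later mice received 20 or 50 mg/kg. Body weight and general health, including feces, were followed. After cervical dislocation, liver, kidney and spleen were weighed, and liver, kidneys, intestines and spleen were assessed macroscopically.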

[4] = Toxicity in BALB/c mouse assessed as body weight loss at 10 to 50 mg/kg, po for 5 days a week for 2 weeks; format: organism-based; details: in vivo, 336 h, dose 10-50 mg/kg; outline: as §1
[5] = Toxicity in BALB/c mouse assessed as change in feces consistency at 50 mg/kg, po for 5 days a week for 2 weeks; format: organism-based; details: in vivo, 336 h; outline: as §1
[6] = Toxicity in BALB/c mouse assessed as macroscopic changes in liver at 10 to 50 mg/kg, po for 5 days a week for 2 weeks; format: organism-based; details: in vivo, 336 h, dose 10-50 mg/kg; outline: as §1
[7] = Toxicity in BALB/c mouse assessed as macroscopic changes in kidneys at 10 to 50 mg/kg, po for 5 days a week for 2 weeks; format: organism-based; details: in vivo, 336 h, dose 10-50 mg/kg; outline: as §1
[8] = Toxicity in BALB/c mouse assessed as macroscopic changes in intestines at 10 to 50 mg/kg, po for 5 days a week for 2 weeks; format: organism-based; details: in vivo, 336 h, dose 10-50 mg/kg; outline: as §1
[9] = Toxicity in BALB/c mouse assessed as macroscopic changes in spleen at 10 to 50 mg/kg, po for 5 days a week for 2 weeks; format: organism-based; details: in vivo, 336 h, dose 10-50 mg/kg; outline: as §1
[10] = Toxicity in BALB/c mouse assessed as weight change of liver at 10 to 50 mg/kg, po for 5 days a week for 2 weeks; format: organism-based; details: in vivo, 336 h, dose 10-50 mg/kg; outline: as §1
[11] = Toxicity in BALB/c mouse assessed as weight change of kidney at 10 to 50 mg/kg, po for 5 days a week for 2 weeks; format: organism-based; details: in vivo, 336 h, dose 10-50 mg/kg; outline: as §1
[12] = Toxicity in BALB/c mouse assessed as weight change of spleen at 10 to 50 mg/kg, po for 5 days a week for 2 weeks; format: organism-based; details: in vivo, 336 h, dose 10-50 mg/kg; outline: as §1
[13] = Toxicity in BALB/c mouse assessed as maximum tolerated dose administered orally for 5 days a week; details: in vivo, route po, time 1 weeks
Outline: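 Female Balb/c mice, three per dose, were dosed per os, starting at 10 mg/kg/day and then at 20 and 50 mg/kg, 5 days a week for 2 weeks. Body weight and general health were followed. At autopsy, liver, kidney and spleen were weighed and examined macroscopically.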

[14] = Toxicity in BALB/c mouse allografted with mouse 67NR cells assessed as body weight loss at 50 mg/kg, po for 5 days a week and measured 3 times a week relative to control; format: organism-based; details: in vivo, 168 h, time 1 weeks
[15] = Toxicity in BALB/c mouse allografted with mouse 67NR cells assessed as enlarged liver at 50 mg/kg, po for 5 days a week; format: organism-based; details: in vivo, 168 h, time 1 weeks
[16] = Toxicity in BALB/c mouse allografted with mouse 67NR cells assessed as increase in alanine aminotransferase levels in plasma at 50 mg/kg, po for 5 days a week; format: organism-based; details: in vivo, 168 h, time 1 weeks
[17] = Toxicity in BALB/c mouse allografted with mouse 67NR cells assessed as increase in aspartate aminotransferase levels in plasma at 50 mg/kg, po for 5 days a week; format: organism-based; details: in vivo, 168 h, time 1 weeks
[18] = Toxicity in BALB/c mouse allografted with mouse 67NR cells assessed as decrease in spleen weight at 50 mg/kg, po for 5 days a week; format: organism-based; details: in vivo, 168 h, time 1 weeks
[19] = Toxicity in BALB/c mouse allografted with mouse 67NR cells assessed as decrease in lymphocyte count at 50 mg/kg, po for 5 days a week; format: organism-based; details: in vivo, 168 h, time 1 weeks
[20] = Toxicity in BALB/c mouse allografted with mouse 67NR cells assessed as increase in monocyte count at 50 mg/kg, po for 5 days a week; format: organism-based; details: in vivo, 168 h, time 1 weeks
[21] = Toxicity in BALB/c mouse allografted with mouse 67NR cells assessed as increase in granulocyte count at 50 mg/kg, po for 5 days a week; format: organism-based; details: in vivo, 168 h, time 1 weeks
[22] = Toxicity in BALB/c mouse allografted with mouse 67NR cells assessed as effect on hemoglobin levels at 50 mg/kg, po for 5 days a week; format: organism-based; details: in vivo, 168 h, time 1 weeks
[23] = Toxicity in BALB/c mouse allografted with mouse 67NR cells assessed as effect on hematocrit levels at 50 mg/kg, po for 5 days a week; format: organism-based; details: in vivo, 168 h, time 1 weeks
[24] = Toxicity in BALB/c mouse allografted with mouse 67NR cells assessed as increase in blood urea levels at 50 mg/kg, po for 5 days a week; format: organism-based; details: in vivo, 168 h, time 1 weeks
[25] = In vivo inhibition of STS in BALB/c mouse allografted with mouse 67NR cells assessed as residual enzyme activity in tumor lysates using [3H]E1S as substrate at 50 mg/kg, po for 5 days a week followed by incubation of tumor lysates with [3H]E1S for 3 hrs by radioisotope enzymatic assay (reference value: 100%); format: functional, Neoplasm; details: time 1 weeks
[26] = In vivo inhibition of STS in BALB/c mouse allografted with mouse 67NR cells assessed as residual enzyme activity in liver lysates using [3H]E1S as substrate at 50 mg/kg, po for 5 days a week followed by incubation of […] with [3H]E1S for 3 hrs by radioisotope enzymatic assay (reference value: 100%); format: functional; details: time 1 weeks
[27] = target: T1, Steryl-sulfatase (Homo sapiens, UniProt P08842); test: Inhibition of human placental STS using [3H]E1S as substrate incubated for 3 hrs by radioisotope enzymatic assay; format: tissue-based, Placenta
T1 sequence (P08842 whole entry): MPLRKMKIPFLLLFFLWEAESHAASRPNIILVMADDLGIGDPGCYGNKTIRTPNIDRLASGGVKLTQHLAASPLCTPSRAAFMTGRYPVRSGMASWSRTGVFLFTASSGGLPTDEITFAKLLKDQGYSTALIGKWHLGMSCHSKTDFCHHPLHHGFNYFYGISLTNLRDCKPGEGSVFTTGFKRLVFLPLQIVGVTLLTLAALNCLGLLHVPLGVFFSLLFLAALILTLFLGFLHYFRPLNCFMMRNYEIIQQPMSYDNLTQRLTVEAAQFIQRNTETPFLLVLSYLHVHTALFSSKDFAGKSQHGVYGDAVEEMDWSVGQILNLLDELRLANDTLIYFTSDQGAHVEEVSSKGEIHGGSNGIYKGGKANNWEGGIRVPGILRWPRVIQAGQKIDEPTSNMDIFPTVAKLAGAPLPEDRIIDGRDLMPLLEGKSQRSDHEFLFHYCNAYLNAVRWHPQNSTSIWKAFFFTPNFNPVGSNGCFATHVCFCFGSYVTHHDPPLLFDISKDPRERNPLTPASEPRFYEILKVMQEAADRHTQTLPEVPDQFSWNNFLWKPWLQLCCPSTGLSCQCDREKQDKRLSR
Outline: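 Purified placental STS, 5 U (1 U hydrolyses 100 μM NPS in 1 h at 37 °C), incubated with [3H]E1S (3 nM, 4 × 10⁴ Bq) and inhibitor in 20 mM Tris-HCl pH 7.4 for 3 h at 37 °C. The hydrolysis product was extracted into toluene and counted. Results are expressed as residual STS activity (%) from triplicate runs.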

In the case of `NS(=O)(=O)Oc1ccc(-c2cn(-c3cc(F)cc(F)c3)nn2)cc1`, the Activity [1] was “Non-Toxic”, the inhibition [2] was “Active” and the Activity [3] was “Non-Toxic”. The Activity [4] was “Non-Toxic”, the Activity [5] was “Toxic” and the Activity [6] was “Non-Toxic”. For the same compound, the Activity [7] was “Non-Toxic”, the Activity [8] was “Non-Toxic” and the Activity [9] was “Non-Toxic”. For the same compound, the Activity [10] was “Non-Toxic”, the Activity [11] was “Non-Toxic” and the Activity [12] was “Non-Toxic”. The MTD at 168 h [13] was 50 mg/kg, the Activity [14] was 4.5% and the Activity [15] was “Toxic”. The Activity [16] was “Toxic”, the Activity [17] was “Toxic” and the Activity [18] was “Toxic”. The Activity [19] was “Toxic”, the Activity [20] was “Toxic” and the Activity [21] was “Toxic”. For the same compound, the Activity [22] was “Non-Toxic”, the Activity [23] was “Non-Toxic” and the Activity [24] was “Toxic”. The Activity [25] was 1.3%, the Activity [26] was 10.1% and the pIC50 [27] was 7.43.
